Measurements: ChEMBL document CHEMBL1833921, “Synthesis and biological evaluation of phenstatin metabolites” (Bioorg Med Chem, 2011)

Legend:
[1] = Inhibition of bovine brain tubulin polymerization after 30 mins by turbidimetry analysis; design: species or system Bos taurus
In short: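 Lyophilized bovine brain tubulin (97%) reconstituted to 5 mg/mL in 80 mM PIPES pH 6.9, 2 mM MgCl₂, 0.5 mM EGTA, 1.0 mM GTP and 5% glycerol. Compound in DMSO was added to this solution in a quartz cuvette at 0 °C. Assembly was followed as the rise in absorbance at 340 nm at 37 °C. IC₅₀ is the molar concentration halving the extent of assembly after 30 min.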

[2] = tested on: DU-145; assay: Cytotoxicity against human DU145 cells after 48 hrs by sulforhodamine B assay; assay type: functional; settings: DU-145, 48 h
[3] = tested on: OVCAR-3; assay: Cytotoxicity against human OVCAR3 cells after 48 hrs by sulforhodamine B assay; assay type: functional; settings: OVCAR-3, 48 h
[4] = tested on: SK-MEL-28; assay: Cytotoxicity against human SK-MEL-28 cells after 48 hrs by sulforhodamine B assay; assay type: functional; settings: SK-MEL-28, 48 h
[5] = tested on: NCI-H460; assay: Cytotoxicity against human NCI-H460 cells after 48 hrs by sulforhodamine B assay; assay type: functional; settings: NCI-H460, 48 h
[6] = tested on: OVCAR-5; assay: Cytotoxicity against human OVCAR5 cells after 48 hrs by sulforhodamine B assay; assay type: functional; settings: OVCAR-5, 48 h
[7] = tested on: HL-60(TB); assay: Cytotoxicity against human HL-60(TB) cells after 48 hrs by sulforhodamine B assay; assay type: functional; settings: HL-60, 48 h
[8] = tested on: COLO 205; assay: Cytotoxicity against human COLO205 cells after 48 hrs by sulforhodamine B assay; assay type: functional; settings: COLO 205, 48 h
[9] = tested on: SN12C; assay: Cytotoxicity against human SN12C cells after 48 hrs by sulforhodamine B assay; assay type: functional
[10] = tested on: NCI/ADR-RES; assay: Cytotoxicity against human NCI/ADR-RES cells after 48 hrs by sulforhodamine B assay; assay type: functional
[11] = tested on: RXF 393; assay: Cytotoxicity against human RXF393 cells after 48 hrs by sulforhodamine B assay; assay type: functional; settings: RXF 393, 48 h
[12] = tested on: HCT-15; assay: Cytotoxicity against human HCT15 cells after 48 hrs by sulforhodamine B assay; assay type: functional; settings: HCT-15, 48 h
[13] = tested on: NCI-H322M; assay: Cytotoxicity against human NCI-H322M cells after 48 hrs by sulforhodamine B assay; assay type: functional
[14] = tested on: Hs-578T; assay: Cytotoxicity against human HS578T cells after 48 hrs by sulforhodamine B assay; assay type: functional
[15] = tested on: HCT-116; assay: Cytotoxicity against human HCT116 cells after 48 hrs by sulforhodamine B assay; assay type: functional; settings: HCT-116, 48 h
[16] = tested on: UO-31; assay: Cytotoxicity against human UO31 cells after 48 hrs by sulforhodamine B assay; assay type: functional; settings: UO-31, 48 h
[17] = tested on: K562; assay: Cytotoxicity against human K562 cells after 48 hrs by sulforhodamine B assay; assay type: functional; settings: K562, 48 h
[18] = tested on: UACC-62; assay: Cytotoxicity against human UACC62 cells after 48 hrs by sulforhodamine B assay; assay type: functional; settings: UACC-62, 48 h
[19] = tested on: A549; assay: Cytotoxicity against human A549/ATCC cells after 48 hrs by sulforhodamine B assay; assay type: functional; settings: A549, 48 h
[20] = tested on: OVCAR-4; assay: Cytotoxicity against human OVCAR4 cells after 48 hrs by sulforhodamine B assay; assay type: functional; settings: OVCAR-4, 48 h
[21] = tested on: SF-295; assay: Cytotoxicity against human SF295 cells after 48 hrs by sulforhodamine B assay; assay type: functional; settings: SF-295, 48 h
[22] = tested on: CCRF-CEM; assay: Cytotoxicity against human CCRF-CEM cells after 48 hrs by sulforhodamine B assay; assay type: functional
[23] = tested on: CAKI-1; assay: Cytotoxicity against human Caki1 cells after 48 hrs by sulforhodamine B assay; assay type: functional; settings: CAKI-1, 48 h
[24] = tested on: MDA-MB-435; assay: Cytotoxicity against human MDA-MB-435 cells after 48 hrs by sulforhodamine B assay; assay type: functional; settings: MDA-MB-435, 48 h
[25] = tested on: M14; assay: Cytotoxicity against human M14 cells after 48 hrs by sulforhodamine B assay; assay type: functional; settings: M14, 48 h
[26] = tested on: SK-MEL-2; assay: Cytotoxicity against human SK-MEL-2 cells after 48 hrs by sulforhodamine B assay; assay type: functional; settings: SK-MEL-2, 48 h
[27] = tested on: A498; assay: Cytotoxicity against human A498 cells after 48 hrs by sulforhodamine B assay; assay type: functional; settings: A498, 48 h
[28] = tested on: NCI-H522; assay: Cytotoxicity against human NCI-H522 cells after 48 hrs by sulforhodamine B assay; assay type: functional; settings: NCI-H522, 48 h
[29] = tested on: MDA-MB-231; assay: Cytotoxicity against human MDA-MB-231/ATCC cells after 48 hrs by sulforhodamine B assay; assay type: functional; settings: MDA-MB-231, 48 h
[30] = tested on: MCF7; assay: Cytotoxicity against human MCF7 cells after 48 hrs by sulforhodamine B assay; assay type: functional; settings: MCF7, 48 h
[31] = tested on: EKVX; assay: Cytotoxicity against human EKVX cells after 48 hrs by sulforhodamine B assay; assay type: functional
[32] = tested on: SK-OV-3; assay: Cytotoxicity against human SKOV3 cells after 48 hrs by sulforhodamine B assay; assay type: functional; settings: SK-OV-3, 48 h
[33] = tested on: MDA-MB-468; assay: Cytotoxicity against human MDA-MB-468 cells after 48 hrs by sulforhodamine B assay; assay type: functional; settings: MDA-MB-468, 48 h
[34] = tested on: SF-539; assay: Cytotoxicity against human SF539 cells after 48 hrs by sulforhodamine B assay; assay type: functional; settings: SF-539, 48 h
[35] = tested on: KM12; assay: Cytotoxicity against human KM12 cells after 48 hrs by sulforhodamine B assay; assay type: functional; settings: KM12, 48 h
[36] = tested on: A549; assay: Cytotoxicity against human A549 cells after 48 hrs by sulforhodamine B assay; assay type: functional; settings: A549, 48 h
[37] = tested on: HL-60; assay: Cytotoxicity against human HL60 cells after 48 hrs by sulforhodamine B assay; assay type: functional; settings: HL-60, 48 h
[38] = tested on: HT-29; assay: Cytotoxicity against human HT29 cells after 48 hrs by sulforhodamine B assay; assay type: functional; settings: HT-29, 48 h
[39] = tested on: HCC 2998; assay: Cytotoxicity against human HCC2998 cells after 48 hrs by sulforhodamine B assay; assay type: functional; settings: HCC 2998, 48 h
[40] = tested on: SF-268; assay: Cytotoxicity against human SF268 cells after 48 hrs by sulforhodamine B assay; assay type: functional; settings: SF-268, 48 h

Row | Compound | IC50 [1] | GI50 [2] | GI50 [3] | GI50 [4] | GI50 [5] | GI50 [6] | GI50 [7] | GI50 [8] | GI50 [9] | GI50 [10] | GI50 [11] | GI50 [12] | GI50 [13] | GI50 [14] | GI50 [15] | GI50 [21] | GI50 [24] | GI50 [27] | GI50 [30] | GI50 [38] | further results
1 | COc1ccc(/C=C/c2cc(OC)c(OC)c(OC)c2)c(O)c1O | 1.9 µM | 0.512 µM | – | – | – | – | – | – | – | – | – | – | – | – | – | – | – | – | – | – | –
2 | COc1ccc(C(=O)c2cc(OC)c(O)c(OC)c2)cc1OC | > 100 µM | 4.49 µM | 2.33 µM | 9.46 µM | 3.44 µM | 12.9 µM | 1.25 µM | 14.2 µM | 6.68 µM | 0.854 µM | 1.88 µM | 2.07 µM | 3.44 µM | 4.92 µM | 2.5 µM | 2.08 µM | 0.273 µM | 3.36 µM | 0.433 µM | – | GI50 [16]: 2.16 µM; GI50 [17]: 0.666 µM; GI50 [18]: 8.41 µM; GI50 [19]: 59.1 µM; GI50 [20]: > 100 µM; GI50 [22]: 4.05 µM; GI50 [23]: 3.01 µM; GI50 [25]: 0.902 µM; GI50 [26]: 5.29 µM; GI50 [28]: 3.64 µM; GI50 [29]: 4.79 µM; GI50 [31]: > 100 µM; GI50 [32]: 2.2 µM; GI50 [33]: 1.97 µM; GI50 [34]: 2.96 µM; GI50 [35]: 1.09 µM
3 | COc1ccc(C(=O)c2cc(OC)c(OC)c(OC)c2)cc1N | 1.5 µM | – | – | – | – | – | – | – | – | – | – | – | – | – | – | – | – | – | – | 0.033 µM | GI50 [36]: 0.057 µM; GI50 [37]: 0.03 µM
4 | COc1ccc(C(=O)c2cc(OC)c(OC)c(OC)c2)c(N)c1 | 0.4 µM | 0.036 µM | – | – | – | – | – | – | – | – | – | – | – | – | – | – | – | – | 0.023 µM | 0.042 µM | –
5 | COc1ccc(C(=O)c2cc(OC)c(OC)c(OC)c2)c(OC)c1NC(C)=O | > 50 µM | 0.292 µM | 3.3 µM | – | – | – | – | – | – | – | – | – | – | – | – | 0.293 µM | – | 0.0855 µM | 9.6 µM | 4.33 µM | GI50 [36]: 4.62 µM; GI50 [37]: 3.53 µM
6 | COc1ccc(C(=O)c2cc(OC)c(OC)c(OC)c2)c(OC)c1N | 10 µM | 0.0274 µM | 0.0202 µM | – | – | – | – | – | – | – | – | – | – | – | – | 0.0199 µM | < 10 µM | 0.0221 µM | 0.0106 µM | 0.0323 µM | GI50 [36]: 0.039 µM; GI50 [37]: 0.0331 µM
7 | COc1cc(C(=O)c2ccc3c(c2)oc(=O)n3S(C)(=O)=O)cc(OC)c1OC | > 100 µM | 3.04 µM | 1.56 µM | 11.3 µM | 2.64 µM | 5.77 µM | 2.52 µM | 2.5 µM | 7.79 µM | 2.03 µM | 4.63 µM | 2 µM | 5.38 µM | 3.16 µM | 2.31 µM | 1.61 µM | 0.289 µM | 3.11 µM | 4.43 µM | – | GI50 [39]: 6.75 µM; GI50 [16]: 6.81 µM; GI50 [17]: 0.588 µM; GI50 [18]: 5.3 µM; GI50 [19]: 4.68 µM; GI50 [20]: 22.3 µM; GI50 [22]: 3.35 µM; GI50 [23]: 2.64 µM; GI50 [40]: 7.95 µM; GI50 [25]: 1.36 µM; GI50 [26]: 5.11 µM; GI50 [28]: 2.34 µM; GI50 [29]: 4.85 µM; GI50 [31]: 4.58 µM; GI50 [32]: 2.84 µM; GI50 [33]: 2.82 µM; GI50 [34]: 2.36 µM; GI50 [35]: 1.15 µM
8 | COc1cc(C(=O)c2ccc(OC)c(O)c2OC)cc(OC)c1O | 14.9 µM | 0.818 µM | 0.363 µM | 100 µM | 1.97 µM | 4.92 µM | 0.364 µM | 4.83 µM | 13.7 µM | 0.515 µM | 0.755 µM | 0.611 µM | 4.99 µM | 0.358 µM | 1.41 µM | 1.4 µM | 0.282 µM | 1.7 µM | 1.01 µM | – | GI50 [39]: 2.89 µM; GI50 [16]: 16.6 µM; GI50 [17]: 0.153 µM; GI50 [18]: 5.01 µM; GI50 [19]: 3.47 µM; GI50 [20]: 100 µM; GI50 [22]: 0.896 µM; GI50 [23]: 1.9 µM; GI50 [40]: 4.25 µM; GI50 [25]: 0.455 µM; GI50 [26]: 100 µM; GI50 [28]: 0.29 µM; GI50 [29]: 2.16 µM; GI50 [31]: 4.76 µM; GI50 [32]: 0.912 µM; GI50 [33]: 0.864 µM; GI50 [34]: 0.611 µM; GI50 [35]: 0.409 µM
9 | COc1ccc(C(=O)c2cc(OC)c(OC)c(OC)c2)c(O)c1O [HYDROXYPHENSTATIN] | 0.8 µM | 0.144 µM | – | – | – | – | – | – | – | – | – | – | – | – | – | 0.12 µM | – | – | – | – | –
